{"data": "Experimental data pooled from the literature", "PADI1": "Protein-arginine deiminase type-1 (PADI1, Homo sapiens, UniProt Q9ULC6)", "PMV": "Plasmepsin V (PMV, Plasmodium falciparum, UniProt Q8I6Z5)", "note": "Protocols differ between the studies behind these lines."}
{"Structure (SMILES)": "CCOC(=O)[C@H](CCCN=C(N)N)NC(=O)c1ccccc1", "target": "PADI1", "effect on": "enzyme activity", "mode": "substrate", "measurement": "Km", "result": "190 µM"}
{"Structure (SMILES)": "Cc1ccccc1CNC(=O)[C@H]1N(C(=O)[C@@H](O)[C@H](Cc2ccccc2)NC(=O)c2cccc(O)c2C)CSC1(C)C", "target": "PMV", "effect on": "enzyme activity", "mode": "inhibitor", "technique": "fluorescence", "tested at": "10 µM", "measurement": "activity vs control", "result": "73%"}
{"Structure (SMILES)": "CCN(CC)CCCC[C@H](NC(=O)[C@H](CC(C)C)NC(=O)[C@H](C)NC(=O)[C@H](Cc1ccccc1)NC(=O)c1ccc(C(C)(C)C)cc1)C(=O)N[C@@H](CO)C(=O)OC", "target": "ATPase family AAA domain-containing protein 2, bromodomain (ATAD2, Homo sapiens, UniProt Q6PL18)", "effect on": "thermal stability", "technique": "DSF", "tested at": "25 µM", "measurement": "ΔTm", "result": "-0.62 °C"}
{"Structure (SMILES)": "COC(=O)[C@H](CCCNC(=N)N)NC(=O)c1ccccc1", "target": "PADI1", "effect on": "enzyme activity", "mode": "substrate", "measurement": "Km", "result": "370 µM"}
{"Structure (SMILES)": "C#Cc1n[nH]c2c(-c3cn(C(C)c4ccccn4)c(=O)[nH]c3=O)cc(F)cc12 (stereo not shown)", "target": "Dual specificity tyrosine-phosphorylation-regulated kinase 2 (DYRK2, Homo sapiens, UniProt Q92630)", "effect on": "enzyme activity", "mode": "inhibitor", "tested at": "1 µM", "measurement": "inhibition", "result": "-7.1%"}
{"Structure (SMILES)": "Nc1ncc(-c2nc(N3CCOCC3)nc(N3CCOCC3)n2)c(C(F)F)n1", "target": "Phosphatidylinositol 4,5-bisphosphate 3-kinase catalytic subunit alpha isoform (PIK3CA, Homo sapiens, UniProt P42336, H1047L)", "effect on": "binding", "technique": "competition with immobilised ligand", "tested at": "10 µM", "measurement": "remaining binding", "result": "0%"}
{"Structure (SMILES)": "COc1ncccc1-c1cnn2ccc(N3CCN(C(=O)OC(C)C)CC3)nc12", "target": "Serine/threonine-protein kinase 32B (STK32B, Homo sapiens, UniProt Q9NY57)", "effect on": "binding", "technique": "competition with immobilised ligand", "tested at": "1 µM", "measurement": "remaining binding", "result": "98%"}
{"Structure (SMILES)": "Cc1nn(C)cc1-c1nc2c(N3CCN(Cc4ccc(Cl)cc4)CC3)c(Cl)cnc2[nH]1", "target": "Activin receptor type-1-like (ACVRL1, Homo sapiens, UniProt P37023)", "effect on": "binding", "technique": "competition with immobilised ligand", "tested at": "1 µM", "measurement": "remaining binding", "result": "100%"}
{"Structure (SMILES)": "Cc1cccc(C)c1OCC(=O)N[C@@H](Cc1ccccc1)[C@H](O)C(=O)N1CSC(C)(C)[C@H]1C(=O)N[C@H]1c2ccccc2C[C@H]1O", "target": "PMV", "effect on": "enzyme activity", "mode": "inhibitor", "technique": "fluorescence", "tested at": "10 µM", "measurement": "activity vs control", "result": "77%"}
{"Structure (SMILES)": "CC(C)C[C@H](CC(=O)NO)C(=O)N[C@H](C(=O)N[C@@H](C)C(=O)NCCN)C(C)(C)C", "target": "Disintegrin and metalloproteinase domain-containing protein 17 (ADAM17, Homo sapiens, UniProt P78536)", "effect on": "enzyme activity", "mode": "inhibitor", "tested at": "1 µM", "measurement": "inhibition", "result": "13%"}
